Measurements pooled from the literature.
Compare with care: the assays were run in different laboratories.
Organism: Mycobacterium tuberculosis
Effect on: microbial growth

The MIC of `COc1cccc2c1C(=O)c1c(O)c3c(c(O)c1C2=O)C[C@@](O)(C(=O)CO)C[C@@H]3O[C@H]1C[C@H](N)[C@H](O)[C@H](C)O1` is reported as 5 µM (resazurin; H37RV).
`CCN1CCc2c(sc(N)c2C(=O)NC23CC4CC(CC(C4)C2)C3)C1` has an MIC of over 200 µM (resazurin; H37RV).
The MIC of `O=C1c2cccc(O)c2C(=O)c2c(O)cc(CO)cc21` is reported as over 320 µM (resazurin; H37RV).
The MIC of `CO[C@H]1/C=C/O[C@@]2(C)Oc3c(C)c(O)c4c(O)c(c(/C=N/N5CCN(C)CC5)c(O)c4c3C2=O)NC(=O)/C(C)=C\C=C\[C@H](C)[C@H](O)[C@@H](C)[C@@H](O)[C@@H](C)[C@H](OC(C)=O)[C@@H]1C` is reported as 0.05 µg/mL (resazurin; ATCC35801 ERDMAN; 7 days).
`CCOC(=O)c1c(NC(=O)c2cc(C(F)(F)F)cc(C(F)(F)F)c2)sc2c1CCN(C(=O)OC(C)(C)C)C2` has an MIC of under 100 µM (resazurin; H37RV).
The MIC of `CO[C@H]1/C=C/O[C@@]2(C)Oc3c(C)c(O)c4c(O)c(c(/C=N/N5CCN(C)CC5)c(O)c4c3C2=O)NC(=O)/C(C)=C\C=C\[C@H](C)[C@H](O)[C@@H](C)[C@@H](O)[C@@H](C)[C@H](OC(C)=O)[C@@H]1C` is reported as 0.17 µg/mL (H37RV; 14 days).
The MIC of `CCOC(=O)c1c(NC(=O)c2cc(C(F)(F)F)cc(C(F)(F)F)c2)sc2c1CCN(CC)C2` is reported as over 200 µM (resazurin; H37RV).
With `O=C(O)c1cc(O)c2c(c1)C(=O)c1cccc(O)c1C2=O` the MIC was over 320 µM (resazurin; H37RV).
With `CC[C@@H](CO)NCCN[C@@H](CC)CO` the MIC was 0.78 µg/mL (H37RV; 14 days).
The MIC of `CC[C@@H](CO)NCCN[C@@H](CC)CO` is reported as 0.8 µg/mL (H37RV; 7 days).
